Assay outcomes as filed in PubChem BioAssay.
AHR activator: human AHR activation; AHR-responsive luciferase reporter cells, luminescence; AID 2796; P35869; activation, % at 5 µM; hit rate 2.5% among 320,000; in the data active = activation above about 47%
UCH37 inh: inhibitors of human deubiquitinating enzyme UCH37. inhibition, % (no concentration beside the values). hit rate 0.33% among 330,000. purified proteasome/UCH37, Ub-AMC cleavage fluorescence;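 active = mean inhibition over replicate wells above about 20%, limit read from the data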
Target sequence (Q9Y5K5 whole entry, looked up): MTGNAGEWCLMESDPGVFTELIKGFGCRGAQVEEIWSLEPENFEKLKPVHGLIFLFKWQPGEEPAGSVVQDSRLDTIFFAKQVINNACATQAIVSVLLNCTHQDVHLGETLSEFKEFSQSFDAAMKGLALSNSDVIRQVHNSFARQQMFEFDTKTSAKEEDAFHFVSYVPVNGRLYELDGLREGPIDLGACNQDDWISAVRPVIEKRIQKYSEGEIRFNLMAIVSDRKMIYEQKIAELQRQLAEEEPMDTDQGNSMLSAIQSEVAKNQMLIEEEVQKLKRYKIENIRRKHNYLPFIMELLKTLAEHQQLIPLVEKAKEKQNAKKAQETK
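Signal – fluorescence, ex 355 nm, em 460 nm · System – Proteasome-bound UCH37 · Input – 0.15 nM proteasome as dispensed · Timing – 30 min preincubation with enzyme, 25 min cleavage at room temperature · Read-out basis – percent inhibition of cleavage signal versus uninhibited and no-proteasome wells · Medium – Tris-HCl pH 7.4 with ATP-MgCl2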
Arr AP2 block: human beta-arrestin and AP2 interaction inhibition; FITC-arrestin peptide / GST-AP2 beads, flow cytometry; AP2 beta2 appendage carries R879A mutation; hit rate 0.31% among 340,000; inhibition, % at 10 µM;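 active = inhibition above a set limit, near 3 SD of compounds lacking own fluorescence, cut at about 54% in these data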
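test system = AP2 appendage R879A on GSH beads | buffer or medium = PBS plus Tween 20 (0.05%) and BSA (0.1%) | incubation = 12 min plus 1 h, RT | detection = bead flow cytometry, FITC channel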
PolyA inhibitor: inhibitors of polyadenylation in S. cerevisiae; hit rate 0.02% among 300,000; AID 1875; activity score, % at 12 µM; S. cerevisiae SKY197-pL101 polyadenylation reporter, beta-gal luminescence; efflux-impaired pdr1/pdr3 knockout yeast; score 100 = 6 SD above DMSO;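 active = lowest replicate activity score at least 50, where 100 means six control SD above control mean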;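 also: yeast exposed to compound for 9 h at 30 °C; higher score means more reporter readthrough which indicates perturbed polyadenylation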
A3G deaminase: blocks human APOBEC3G single-stranded DNA deamination; Q9HC16; recombinant A3G, ssDNA deamination FAM/TAMRA fluorescence; inhibition, % at 20 µM; hit rate 0.28% among 330,000; AID 493012;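 active = inhibition of at least 40% at 20 µM, with no more than 30% in the related APOBEC3A deaminase screen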
Target sequence (Q9HC16 whole entry, looked up): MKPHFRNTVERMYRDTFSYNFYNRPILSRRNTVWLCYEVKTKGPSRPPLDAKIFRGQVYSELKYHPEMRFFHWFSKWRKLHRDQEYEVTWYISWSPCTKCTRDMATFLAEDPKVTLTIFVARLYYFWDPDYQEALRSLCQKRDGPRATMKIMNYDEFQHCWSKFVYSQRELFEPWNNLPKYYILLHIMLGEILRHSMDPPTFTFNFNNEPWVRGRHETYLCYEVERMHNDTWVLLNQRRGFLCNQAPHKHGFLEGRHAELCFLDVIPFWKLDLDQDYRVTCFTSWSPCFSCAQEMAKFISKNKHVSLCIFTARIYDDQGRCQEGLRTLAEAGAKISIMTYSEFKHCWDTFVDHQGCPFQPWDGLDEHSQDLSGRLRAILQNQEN
APOBEC3A inh: inhibitors of human APOBEC3A DNA deaminase; P31941; recombinant A3A, FAM/TAMRA ssDNA deamination fluorescence; inhibition, % at 20 µM; hit rate 0.41% among 330,000; AID 493011;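 active = at least 40% inhibition at 20 µM here, with at most 30% in a related deaminase screen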
Arr-AP2 CP1: blocks beta-arrestin peptide binding to human AP2 | shares compounds with Arr AP2 block | GST-AP2 beads, FITC arrestin peptide binding, flow cytometry; GST-fused beta2-adaptin appendage, R879A mutant | inhibition, % at 10 µM | hit rate 2% among 1,300;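 active = inhibition above a set limit, roughly 3 SD of non-fluorescent compound noise, cut at about 38% in these data; inactive = inhibition at or below that limit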;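 also: loss of bead fluorescence from 50 nM FITC arrestin peptide bound to appendage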
GST-FITC bead: GST-GSH bead binding interference, counter-screen; shares compounds with Arr AP2 block; GST-fluorescein binding to GSH beads, fluorescence; inhibition, % at 10 µM; hit rate 2% among 1,300;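 active = inhibition above 50%, about 3 SD of the inhibition seen with non-fluorescent compounds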;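 also: fluorescein maleimide labelled GST captured on 4 micron glutathione beads; higher means more loss of bead fluorescence from quenching or blocked binding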
A number is an active result. Hits are enriched below; roughly 3.4% of the tested compounds scored in any of these assays.

What do the screens show for `Cc1ccccc1NC(=O)CCC(=O)NN=Cc1c[nH]c2ccccc12`?
UCH37 inh: inactive

How did N#C/C(=C(/O)c1ccc(Br)s1)c1nc2ccccc2[nH]1 do in these assays?
AHR activator: inactive; UCH37 inh: inactive; Arr AP2 block: inactive; PolyA inhibitor: inactive; A3G deaminase: inactive; APOBEC3A inh: inactive

Results for Cc1cc(NC(=O)/C=C/c2ccccc2Cl)n(-c2nc3ccccc3[nH]2)n1 ?
AHR activator: inactive; UCH37 inh: inactive; Arr AP2 block: 101; PolyA inhibitor: inactive; A3G deaminase: inactive; APOBEC3A inh: inactive; Arr-AP2 CP1: inactive; GST-FITC bead: inactive

Results for CCn1nc(NS(=O)(=O)c2cccc3nonc23)c2cc3ccc(C)cc3nc21 ?
AHR activator: inactive; UCH37 inh: inactive; Arr AP2 block: 68; PolyA inhibitor: inactive; A3G deaminase: inactive; APOBEC3A inh: inactive; Arr-AP2 CP1: inactive; GST-FITC bead: inactive

Results for Cc1ccc(S(=O)(=O)NCc2ccccc2)cc1 ?
AHR activator: inactive; UCH37 inh: inactive; Arr AP2 block: 56; PolyA inhibitor: inactive; A3G deaminase: inactive; APOBEC3A inh: inactive; Arr-AP2 CP1: inactive; GST-FITC bead: inactive

Results for O=C(Cn1cnc(S(=O)(=O)N2CCCC2)c1)Nc1ccc(OC(F)(F)F)cc1 ?
AHR activator: inactive; UCH37 inh: inactive; Arr AP2 block: 66; PolyA inhibitor: inactive; A3G deaminase: inactive; APOBEC3A inh: inactive; Arr-AP2 CP1: inactive; GST-FITC bead: inactive

What do the screens show for `CN1C(=O)N(C)C2(c3ccccc3)NC(=O)NC12c1ccccc1` (stereo unspecified)?
AHR activator: inactive; UCH37 inh: inactive; Arr AP2 block: inactive; PolyA inhibitor: inactive; A3G deaminase: inactive; APOBEC3A inh: inactive

Results for CCN(Cc1ccccc1)C(=O)CCNS(=O)(=O)c1cc(Br)cnc1N ?
AHR activator: inactive; UCH37 inh: inactive; Arr AP2 block: inactive; PolyA inhibitor: inactive; A3G deaminase: inactive; APOBEC3A inh: inactive

Results for COc1ccc2nc(-c3ccccc3)cc(C(=O)OCC(=O)N3CC(C)OC(C)C3)c2c1 (stereo unspecified) ?
AHR activator: inactive; UCH37 inh: inactive; Arr AP2 block: 54.1; A3G deaminase: inactive; APOBEC3A inh: inactive; Arr-AP2 CP1: inactive; GST-FITC bead: inactive

How did Cc1cccc(NC(=O)C(=O)NN=Cc2ccncc2)c1 do in these assays?
UCH37 inh: inactive

What do the screens show for `O=C(NN=Cc1ccncc1)c1cnccn1`?
UCH37 inh: inactive

How did COc1ccc(NC(=S)NN=Cc2cccn2Cc2ccccc2F)cc1 do in these assays?
UCH37 inh: inactive

What do the screens show for `O=[N+]([O-])c1ccc(O)c(Nc2ncnc3ccccc23)c1`?
AHR activator: inactive; UCH37 inh: inactive; Arr AP2 block: inactive; PolyA inhibitor: inactive; A3G deaminase: inactive; APOBEC3A inh: inactive

What do the screens show for `CC(=NN=C(N)N)c1ccc(Cl)c(Cl)c1`?
UCH37 inh: inactive

How did Cc1ccc(NC(=O)c2ccc(=O)[nH]c2)cc1S(=O)(=O)N1CCCCC1 do in these assays?
AHR activator: inactive; UCH37 inh: inactive; Arr AP2 block: inactive; PolyA inhibitor: inactive; A3G deaminase: inactive; APOBEC3A inh: inactive; Arr-AP2 CP1: inactive; GST-FITC bead: inactive

How did COC(=O)C(N)Cc1ccc(O)c(O)c1 (stereo unspecified) do in these assays?
AHR activator: inactive; UCH37 inh: inactive; Arr AP2 block: 80.8; PolyA inhibitor: inactive; A3G deaminase: inactive; APOBEC3A inh: inactive; Arr-AP2 CP1: inactive; GST-FITC bead: inactive

What do the screens show for `COCCN=c1scc(-c2cc(OC)c(OC)c(OC)c2)n1N=Cc1c(C)[nH]c2ccccc12`?
UCH37 inh: inactive

How did Cc1ccc(-c2cc(=O)c3cc(F)ccc3[nH]2)cc1 do in these assays?
AHR activator: inactive; UCH37 inh: inactive; Arr AP2 block: inactive; PolyA inhibitor: inactive; A3G deaminase: inactive; APOBEC3A inh: inactive

What do the screens show for `Cn1c(=O)c2c(ncn2CC(=O)N2CCN(S(=O)(=O)c3ccccc3)CC2)n(C)c1=O`?
AHR activator: inactive; UCH37 inh: inactive; Arr AP2 block: 57; PolyA inhibitor: inactive; A3G deaminase: inactive; APOBEC3A inh: inactive; Arr-AP2 CP1: inactive; GST-FITC bead: inactive

How did Cc1ccc(C)c(NC(=O)COC(=O)c2cc3ccccc3oc2=O)c1 do in these assays?
AHR activator: inactive; UCH37 inh: inactive; Arr AP2 block: 66; A3G deaminase: inactive; APOBEC3A inh: inactive; Arr-AP2 CP1: inactive; GST-FITC bead: inactive

What do the screens show for `COc1ccccc1C(=O)NC(=O)COC(=O)c1nc2nc(C)cc(C)n2n1`?
AHR activator: inactive; UCH37 inh: inactive; Arr AP2 block: 60; PolyA inhibitor: inactive; A3G deaminase: inactive; APOBEC3A inh: inactive; Arr-AP2 CP1: inactive; GST-FITC bead: inactive

Results for CSCCC(NS(=O)(=O)c1ccccc1F)C(=O)NCC(C)(C)N1CCOCC1 (stereo unspecified) ?
AHR activator: inactive; UCH37 inh: inactive; Arr AP2 block: 56; A3G deaminase: inactive; APOBEC3A inh: inactive; Arr-AP2 CP1: inactive; GST-FITC bead: inactive

How did COc1ccccc1NC(=O)Nc1cnccn1 do in these assays?
AHR activator: inactive; UCH37 inh: inactive; Arr AP2 block: inactive; PolyA inhibitor: inactive; A3G deaminase: inactive; APOBEC3A inh: inactive; Arr-AP2 CP1: inactive; GST-FITC bead: inactive

How did CCOC(=O)C1=C(COC(=O)CCc2ccc(CC)cc2)NC(=O)NC1C (stereo unspecified) do in these assays?
AHR activator: inactive; UCH37 inh: inactive; Arr AP2 block: inactive; A3G deaminase: inactive; APOBEC3A inh: inactive; Arr-AP2 CP1: inactive; GST-FITC bead: inactive

Results for Cc1cccc(C(=O)NC(=S)NNC(=O)c2cccs2)c1 ?
AHR activator: inactive; UCH37 inh: inactive; Arr AP2 block: inactive; PolyA inhibitor: inactive; A3G deaminase: inactive; APOBEC3A inh: inactive

What do the screens show for `NC(=S)NN=Cc1ccc(-c2ccc([N+](=O)[O-])cc2)o1`?
UCH37 inh: inactive

How did CON=CC(c1ccc(Cl)nc1)S(=O)(=O)c1ccccc1 (stereo unspecified) do in these assays?
UCH37 inh: inactive

How did COc1ccc(-c2cc(C(=O)Nc3c(C)n(C)n(-c4ccccc4)c3=O)c3ccccc3n2)cc1OC do in these assays?
AHR activator: inactive; UCH37 inh: inactive; Arr AP2 block: 56.5; PolyA inhibitor: inactive; A3G deaminase: inactive; APOBEC3A inh: inactive; Arr-AP2 CP1: inactive; GST-FITC bead: inactive
